Converted amounts (≈) assume the structure as drawn.
Experiments:
Type in all cases: functional
Klebsiella pneumoniae [1] = assay: Antibacterial activity against ESBL-positive Klebsiella pneumoniae 14-19 after 18 to 24 hrs
In short: (§1)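 MIC by standard NCCLS reference procedure (M100-S11); lowest concentration of compound inhibiting visible bacterial growth after incubation at 35 °C for 18–24 h, read as complete inhibition of growth. Ciprofloxacin, levofloxacin and moxifloxacin run alongside as reference agents.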

Staphylococcus aureus [2] = assay: Antibacterial activity against Staphylococcus aureus CMCC 26003 after 18 to 24 hrs; in short: as §1
[3] = system: Staphylococcus epidermidis; assay: Antibacterial activity against methicillin-resistant Staphylococcus epidermidis 14-39 after 18 to 24 hrs
Pseudomonas aeruginosa [4] = assay: Antibacterial activity against Pseudomonas aeruginosa 14-16 after 18 to 24 hrs; in short: as §1
Staphylococcus aureus [5] = assay: Antibacterial activity against methicillin-sensitive Staphylococcus aureus 14-1 after 18 to 24 hrs; in short: as §1
Escherichia coli [6] = assay: Antibacterial activity against Escherichia coli ATCC 25922 after 18 to 24 hrs; in short: as §1
[7] = system: Staphylococcus epidermidis; assay: Antibacterial activity against methicillin-sensitive Staphylococcus epidermidis 14-2 after 18 to 24 hrs; in short: as §1
Escherichia coli [8] = assay: Antibacterial activity against Escherichia coli 14-1 after 18 to 24 hrs; in short: as §1
Enterococcus faecium [9] = assay: Antibacterial activity against Enterococcus faecium 14-5 after 18 to 24 hrs; in short: as §1
Pseudomonas aeruginosa [10] = assay: Antibacterial activity against Pseudomonas aeruginosa 14-9 after 18 to 24 hrs; in short: as §1
[11] = system: Mycobacterium tuberculosis; assay: Antimycobacterial activity against Mycobacterium tuberculosis H37Rv ATCC 27294 by alamar blue assay
In short: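 Microplate Alamar Blue Assay; MIC is the lowest concentration giving ≥90% reduction in fluorescence relative to the mean of replicate bacterium-only controls. MDR strain 6133 is resistant to isoniazid and rifampicin.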

Enterococcus faecalis [12] = assay: Antibacterial activity against Enterococcus faecalis 14-2 after 18 to 24 hrs; in short: as §1
Enterococcus faecium [13] = assay: Antibacterial activity against Enterococcus faecium 14-1 after 18 to 24 hrs; in short: as §1
Enterococcus faecium [14] = assay: Antibacterial activity against Enterococcus faecium 14-2 after 18 to 24 hrs; in short: as §1
Escherichia coli [15] = assay: Antibacterial activity against ESBL-positive Escherichia coli 14-2 after 18 to 24 hrs; in short: as §1
Klebsiella pneumoniae [16] = assay: Antibacterial activity against ESBL-positive Klebsiella pneumoniae 14-17 after 18 to 24 hrs; in short: as §1
Staphylococcus aureus [17] = assay: Antibacterial activity against methicillin-resistant Staphylococcus aureus 14-5 after 18 to 24 hrs
Enterococcus faecalis [18] = assay: Antibacterial activity against Enterococcus faecalis 14-1 after 18 to 24 hrs; in short: as §1
Staphylococcus aureus [19] = assay: Antibacterial activity against methicillin-sensitive Staphylococcus aureus 14-4 after 18 to 24 hrs; in short: as §1
[20] = system: Staphylococcus epidermidis; assay: Antibacterial activity against methicillin-resistant Staphylococcus epidermidis 14-37 after 18 to 24 hrs
Klebsiella pneumoniae [21] = assay: Antibacterial activity against ESBL-positive Klebsiella pneumoniae 14-18 after 18 to 24 hrs; in short: as §1
Pseudomonas aeruginosa [22] = assay: Antibacterial activity against Pseudomonas aeruginosa 14-14 after 18 to 24 hrs; in short: as §1
Pseudomonas aeruginosa [23] = assay: Antibacterial activity against Pseudomonas aeruginosa 14-19 after 18 to 24 hrs; in short: as §1
Klebsiella pneumoniae [24] = assay: Antibacterial activity against Klebsiella pneumoniae 14-1 after 18 to 24 hrs; in short: as §1
[25] = system: Staphylococcus epidermidis; assay: Antibacterial activity against methicillin-resistant Staphylococcus epidermidis 14-21 after 18 to 24 hrs
Klebsiella pneumoniae [26] = assay: Antibacterial activity against Klebsiella pneumoniae 14-2 after 18 to 24 hrs; in short: as §1
Klebsiella pneumoniae [27] = assay: Antibacterial activity against Klebsiella pneumoniae 14-3 after 18 to 24 hrs; in short: as §1
Pseudomonas aeruginosa [28] = assay: Antibacterial activity against Pseudomonas aeruginosa ATCC 27853 after 18 to 24 hrs; in short: as §1
Enterococcus faecium [29] = assay: Antibacterial activity against Enterococcus faecium 14-6 after 18 to 24 hrs; in short: as §1
Staphylococcus aureus [30] = assay: Antibacterial activity against methicillin-resistant Staphylococcus aureus 14-4 after 18 to 24 hrs
Escherichia coli [31] = assay: Antibacterial activity against Escherichia coli 14-2 after 18 to 24 hrs; in short: as §1
Pseudomonas aeruginosa [32] = assay: Antibacterial activity against Pseudomonas aeruginosa 14-15 after 18 to 24 hrs; in short: as §1
[33] = system: Staphylococcus epidermidis; assay: Antibacterial activity against methicillin-resistant Staphylococcus epidermidis 14-22 after 18 to 24 hrs
Streptococcus pneumoniae = assay: Antibacterial activity against Streptococcus pneumoniae ATCC 19615 after 18 to 24 hrs; in short: as §1
Klebsiella pneumoniae [34] = assay: Antibacterial activity against Klebsiella pneumoniae 14-4 after 18 to 24 hrs; in short: as §1
Staphylococcus aureus [35] = assay: Antibacterial activity against methicillin-sensitive Staphylococcus aureus 14-2 after 18 to 24 hrs; in short: as §1
Staphylococcus aureus [36] = assay: Antibacterial activity against methicillin-sensitive Staphylococcus aureus 14-3 after 18 to 24 hrs; in short: as §1
Escherichia coli [37] = assay: Antibacterial activity against ESBL-positive Escherichia coli 14-1 after 18 to 24 hrs; in short: as §1

COc1ccc(CO/N=C2\CN(c3nc4c(cc3F)c(=O)c(C(=O)O)cn4[C@@H]3C[C@@H]3F)CC2CN)cc1 (stereo partly drawn)
MIC (Klebsiella pneumoniae [1]): 128 µg/mL (≈ 249 µM) | MIC (Staphylococcus aureus [2]): < 0.008 µg/mL | MIC [3]: 8 µg/mL (≈ 15.6 µM) | MIC (Pseudomonas aeruginosa [4]): 8 µg/mL (≈ 15.6 µM) | MIC (Staphylococcus aureus [5]): 2 µg/mL (≈ 3.89 µM) | MIC (Escherichia coli [6]): < 0.008 µg/mL | MIC [7]: 32 µg/mL (≈ 62.3 µM) | MIC (Escherichia coli [8]): 32 µg/mL (≈ 62.3 µM) | MIC (Enterococcus faecium [9]): 8 µg/mL (≈ 15.6 µM) | MIC (Pseudomonas aeruginosa [10]): 8 µg/mL (≈ 15.6 µM) | MIC90 [11]: 0.353 µg/mL (≈ 0.687 µM) | MIC (Enterococcus faecalis [12]): < 0.008 µg/mL | MIC (Enterococcus faecium [13]): 2 µg/mL (≈ 3.89 µM) | MIC (Enterococcus faecium [14]): 2 µg/mL (≈ 3.89 µM) | MIC (Escherichia coli [15]): 64 µg/mL (≈ 125 µM) | MIC (Klebsiella pneumoniae [16]): 8 µg/mL (≈ 15.6 µM) | MIC (Staphylococcus aureus [17]): 8 µg/mL (≈ 15.6 µM) | MIC (Enterococcus faecalis [18]): 32 µg/mL (≈ 62.3 µM) | MIC (Staphylococcus aureus [19]): 0.03 µg/mL (≈ 0.0584 µM) | MIC [20]: 16 µg/mL (≈ 31.2 µM) | MIC (Klebsiella pneumoniae [21]): 8 µg/mL (≈ 15.6 µM) | MIC (Pseudomonas aeruginosa [22]): 8 µg/mL (≈ 15.6 µM) | MIC (Pseudomonas aeruginosa [23]): 16 µg/mL (≈ 31.2 µM) | MIC (Klebsiella pneumoniae [24]): 128 µg/mL (≈ 249 µM) | MIC [25]: 4 µg/mL (≈ 7.79 µM) | MIC (Klebsiella pneumoniae [26]): 128 µg/mL (≈ 249 µM) | MIC (Klebsiella pneumoniae [27]): 128 µg/mL (≈ 249 µM) | MIC (Pseudomonas aeruginosa [28]): 4 µg/mL (≈ 7.79 µM) | MIC (Enterococcus faecium [29]): 8 µg/mL (≈ 15.6 µM) | MIC (Staphylococcus aureus [30]): 16 µg/mL (≈ 31.2 µM) | MIC (Escherichia coli [31]): 32 µg/mL (≈ 62.3 µM) | MIC (Pseudomonas aeruginosa [32]): 16 µg/mL (≈ 31.2 µM) | MIC [33]: 4 µg/mL (≈ 7.79 µM) | MIC (Streptococcus pneumoniae): 0.015 µg/mL (≈ 0.0292 µM) | MIC (Klebsiella pneumoniae [34]): 128 µg/mL (≈ 249 µM) | MIC (Staphylococcus aureus [35]): < 0.008 µg/mL | MIC (Staphylococcus aureus [36]): 0.015 µg/mL (≈ 0.0292 µM) | MIC (Escherichia coli [37]): < 0.008 µg/mL

Reference: ChEMBL document CHEMBL3632558, “Synthesis, antimycobacterial and antibacterial activity of l-[(1R,2S)-2-fluorocyclopropyl]naphthyridone derivatives containing an oxime-functionalized pyrrolidine moiety” (2015)
